Activity calls are given as the source filed them.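 The calls were made as follows, unless noted: active = viability at or below 30% in both replicate assays; inconclusive = viability at or below 30% in just one of the two assays; inactive = the rest.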

The term viability denotes a read-out of living cells in per cent, often relative to untreated cells. The inhibition is the drop in the measured response relative to a control, in per cent.

Test [1] can be described thus: SK-BR-3 cell growth inhibitors, pilot screen, 24 h, human (AID 572;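 active = viability at or below 10% of carrier control in both of two separate runs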;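 also: compound exposure lasted between 18 and 24 h rather than exactly 24 h; 100% = carrier-treated control wells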). The settings on record: SK-BR-3 viability, CellTiter-Glo luminescence, at 10 µM, stronger effect = lower value. A general note: ATP-based viability assays read luminescence as a measure of living cells.
Test [2] can be described thus: HUVEC growth inhibition – cell-based, human, primary screen (AID 575).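 Also: 100% = median of untreated cell wells with 0.1% DMSO on each plate.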 The settings on record: HUVEC proliferation, CellTiter-Glo luminescence, 72 h; at 10 µM; stronger effect = lower value. An outline of the steps: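 system = HUVEC primary cells | amount = 1250 cells/well | buffer or medium = supplemented EBM, 2% fetal bovine serum | dosing = single-point 10 µM, DMSO 0.1% final | times = 72 h compound incubation | detection = CTG luminescence | read-out = % viability relative to median vehicle-well signal on each plate | control set = vehicle and MePR control wells | format = collagen-coated 384-well format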

Test [3] in a line: growth inhibitors of H69AR lung tumor, primary screen, human, duplicate replicates (AID 580;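 active = viability at or under a set limit in both replicates, limit being median viability minus 3 SD, cut at about 48% in these data, passing the limit was not always enough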;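 also: 100% = mean luminescence of untreated wells and 0% = no signal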). The settings on record: H69AR lung tumor cells viability, ATP luminescence, 72 h; at 10 µM; stronger effect = lower value.
Test [4] in a line: reversal of MRP1-mediated doxorubicin resistance, pilot screen, H69AR cells, doxorubicin co-treatment (AID 601;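 active = viability loss from added drug above about 55%, and viability with drug at most 40%, in both replicates, limit read from the data, passing the limit was not always enough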). The settings on record: CellTiter-Glo, 72 h, at 10 µM; for differential viability (reversal): stronger effect = higher value.
Test [5] in a line: 384-well plate pilot, post-Golgi transport modulator project, inhibition of yeast transport mutant growth (AID 636; in the data active = inhibition above about 31%). The settings on record: absorbance 615 nm, about 18 h, stronger effect = higher value.
Test [6] in a line: growth suppression of yeast trafficking mutant, preliminary HTS, modulators of trafficking downstream of Golgi apparatus project, 1536-format plate, OD 615 nm (AID 637; in the data active = inhibition above about 30%). The settings on record: yeast transport mutant growth, absorbance 615 nm, 18 h; stronger effect = higher value.
Where [7] appears, read: H69AR cells + 2 uM doxorubicin, measured here: viability with 2 uM doxorubicin, stronger effect = lower value.
Setting [8] is: H69AR cells, compound alone cytotoxicity.

On to `Cc1nc2ccccc2nc1OCC(=O)Nc1cc(C(F)(F)F)ccc1N1CCOCC1`, for which the viability in test [1] is 72% (inactive); in test [2], 93% (inactive); in test [3], 96.3% (inactive); in test [4] (setting [7]), 101%; in test [4] (setting [8]) it was 96.3%. Also, the differential viability (reversal) in test [4] (H69AR cells + 2 uM doxorubicin) is -4.5% (inactive). The figures for the inhibition in test [5] and in test [6] were -6.44% (inactive) and 3.64% (inactive), respectively.
As for `C=CCNC(=O)c1ccc(Cl)cc1Cl`, the viability in test [1] was 108% (inactive); in test [2], 92.8% (inactive); in test [3], 97% (inactive); in test [4] (setting [7]) it was 92.6%; in test [4] (setting [8]), 97%. Also, in test [4] (H69AR cells + 2 uM doxorubicin), the differential viability (reversal) was 4.47% (inactive). In addition, the inhibition is -3.9% (inactive) in test [5] and -1.48% (inactive) in test [6].
Take `O=C(CSc1nnc(-c2ccccn2)n1Cc1ccccc1)N1CCCC1`: the viability in test [1] was 109% (inactive); in test [2], 104% (inactive); in test [3], 98.8% (inactive); in test [4] (setting [7]), 87.9%; in test [4] (setting [8]), 98.8%. The differential viability (reversal) in test [4] (H69AR cells + 2 uM doxorubicin) is 10.9% (inactive). Also, the inhibition in test [5] was -8.67% (inactive); in test [6], -6% (inactive).
Turning to `CCCN1Cc2cccc(C(=O)NCc3cccs3)c2C1=O`, the viability in test [1] was 86% (inactive); in test [2], 111% (inactive); in test [3], 90.6% (inactive); in test [4] (setting [7]) it was 90.8%; in test [4] (setting [8]) it was 90.6%. Further, in test [4] (H69AR cells + 2 uM doxorubicin), the differential viability (reversal) is -0.255% (inactive). Besides, the inhibition in test [5] is -6% (inactive); in test [6], -1.45% (inactive).
With `Cc1ccc(CS(=O)(=O)Cc2ccc(C(=O)NCc3ccccn3)o2)cc1`, the viability in test [1] is 95% (inactive); in test [2], 99.8% (inactive); in test [3], 99.4% (inactive); in test [4] (setting [7]), 90.4%; in test [4] (setting [8]), 99.4%. For the same compound, the differential viability (reversal) in test [4] (H69AR cells + 2 uM doxorubicin) is 9% (inactive). Also, the inhibition in test [5] is -1.87% (inactive); in test [6] it was -0.18% (inactive).
Regarding `O=C(Nc1ccc2c(c1)nc1n2CCN(Cc2ccccc2)C1)c1cccs1`, the viability in test [1] was 76.5% (inactive); in test [2], 88.7% (inactive); in test [3] it was 80.2% (inactive); in test [4] (setting [7]), 92.6%; in test [4] (setting [8]), 80.2%. Also, the differential viability (reversal) in test [4] (H69AR cells + 2 uM doxorubicin) was -12.4% (inactive). The inhibition in test [5] was -5.89% (inactive); in test [6] it was 6.19% (inactive).
Turning to `CN1C(=O)c2c(sc3c2CCCC3)NC1c1ccccc1O` (stereo unspecified), the viability in test [1] is 72% (inactive); in test [2] it was 68.7% (inactive); in test [3], 93.2% (inactive); in test [4] (setting [7]) it was 95.2%; in test [4] (setting [8]), 93.2%. Also, in test [4] (H69AR cells + 2 uM doxorubicin), the differential viability (reversal) is -2.01% (inactive). Moreover, the inhibition is -3.97% (inactive) in test [5] and -0.81% (inactive) in test [6].
On to `CNC(=O)Oc1ccc2c(c1)[C@]1(C)CCN(C)[C@@H]1N2C`, for which the viability in test [1] is 112% (inactive); in test [2], 104% (inactive); in test [3], 93.9% (inactive); in test [4] (setting [7]), 101%; in test [4] (setting [8]) it was 93.9%. Also, in test [4] (H69AR cells + 2 uM doxorubicin), the differential viability (reversal) is -7% (inactive). The inhibition in test [5] is -3.12% (inactive); in test [6], 2% (inactive).
As to `O=C(Nc1cccc(OCC(=O)N2CCOCC2)c1)C1CCCCC1`, the viability in test [1] is 109% (inactive); in test [2] it was 90% (inactive); in test [3], 112% (inactive); in test [4] (setting [7]), 112%; in test [4] (setting [8]), 112%. Also, the differential viability (reversal) in test [4] (H69AR cells + 2 uM doxorubicin) is -0.43% (inactive). In addition, the inhibition in test [5] was -4.66% (inactive); in test [6] it was 0% (inactive).
Regarding `CCOc1ccccc1NC(=O)CN(C)S(=O)(=O)c1cccc2nsnc12`, the viability in test [1] was 104% (inactive); in test [2], 91.1% (inactive); in test [3], 84% (inactive); in test [4] (setting [7]), 85.1%; in test [4] (setting [8]), 84%. Further, in test [4] (H69AR cells + 2 uM doxorubicin), the differential viability (reversal) was -1.12% (inactive). Besides, the values for the inhibition in test [5] and in test [6] were -6.76% (inactive) and 0.73% (inactive), respectively.
On to `COCCOC(=O)C1=C(C)NC(C)=C(C(=O)OC(C)C)C1c1cccc([N+](=O)[O-])c1` (stereo unspecified), for which the viability in test [1] is 89% (inactive); in test [2] it was 65.2% (inactive); in test [3], 77.4% (inactive); in test [4] (setting [7]), 96.4%; in test [4] (setting [8]), 77.4%. Also, the differential viability (reversal) in test [4] (H69AR cells + 2 uM doxorubicin) was -19% (inactive). In addition, the values for the inhibition in test [5] and in test [6] were 1.56% (inactive) and 16.2% (inactive), respectively.
`Cc1nnc(N(C)C(=O)Cc2ccc3c(c2)OCO3)s1`: the viability was 94% (inactive) in test [1]; 92.6% (inactive) in test [2]; 94.6% (inactive) in test [3]; 89.3% in test [4] (setting [7]); 94.6% in test [4] (setting [8]). In addition, the differential viability (reversal) in test [4] (H69AR cells + 2 uM doxorubicin) was 5.27% (inactive). Moreover, the values for the inhibition in test [5] and in test [6] were 2.47% (inactive) and 8.71% (inactive), respectively.
In the case of `O=C(O)CCCc1ccccc1`, the viability is 97% (inactive) in test [1]; 91.8% (inactive) in test [2]; 98% (inactive) in test [3]; 96.4% in test [4] (setting [7]); 98% in test [4] (setting [8]). Further, the differential viability (reversal) in test [4] (H69AR cells + 2 uM doxorubicin) was 1.58% (inactive). Further, the inhibition is -0.91% (inactive) in test [5] and 8% (inactive) in test [6].
For the compound `NS(=O)(=O)c1ccc(CCNC(=O)c2cccnc2)cc1`, the viability in test [1] is 126% (inactive); in test [2] it was 92.3% (inactive); in test [3] it was 97.2% (inactive); in test [4] (setting [7]) it was 93.4%; in test [4] (setting [8]) it was 97.2%. Also, in test [4] (H69AR cells + 2 uM doxorubicin), the differential viability (reversal) was 3.81% (inactive). Besides, the inhibition is -4.46% (inactive) in test [5] and -0.91% (inactive) in test [6].
With `O=C(CN(C1CCCCC1)S(=O)(=O)c1ccccc1)NCc1cccnc1`, the viability in test [1] was 83% (inactive); in test [2], 103% (inactive); in test [3] it was 96% (inactive); in test [4] (setting [7]) it was 92.6%; in test [4] (setting [8]), 96%. The differential viability (reversal) in test [4] (H69AR cells + 2 uM doxorubicin) is 3.4% (inactive). Moreover, the results for the inhibition in test [5] and in test [6] were -6.76% (inactive) and -0.55% (inactive), respectively.
For the compound `CC(C)n1nnnc1SCC(=O)Nc1ccccc1N1CCOCC1`, the viability in test [1] is 53% (inactive); in test [2], 98.4% (inactive); in test [3] it was 98.5% (inactive); in test [4] (setting [7]), 99%; in test [4] (setting [8]) it was 98.5%. Further, the differential viability (reversal) in test [4] (H69AR cells + 2 uM doxorubicin) was -0.48% (inactive). Further, the inhibition in test [5] is -5.75% (inactive); in test [6], 2.73% (inactive).
Take `COc1cccc(NC(=O)N2CCC(N3CCCCC3)CC2)c1`: the viability in test [1] is 92% (inactive); in test [2], 88.2% (inactive); in test [3] it was 94.5% (inactive); in test [4] (setting [7]) it was 97.1%; in test [4] (setting [8]), 94.5%. For the same compound, the differential viability (reversal) in test [4] (H69AR cells + 2 uM doxorubicin) is -2.56% (inactive). For the same compound, the inhibition in test [5] was -4.29% (inactive); in test [6], -0.49% (inactive).

The values are drawn from PubChem BioAssay.
